Data set [1] can be described thus: melting temperature; fluorescence melt of hairpins on a sequencing array, two-state fit, raised by 9.35 °C to match UV melts. Conditions: sodium 0.088 M. Put shortly:
(§1)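 Two-state fits, bootstrapped, provided melting temperature and folding enthalpy from Cy3 fluorescence normalised to pre-quench Cy3 and to control constructs. Library hairpins with annealed Cy3 and quencher oligos were imaged on a sequenced MiSeq flow cell in 50 mM Na-HEPES pH 8.0, 25 mM NaCl, at 2.5 °C intervals up to 60 °C. Four replicates were combined with inverse-variance weighting. A 9.35 °C upward shift was applied to fitted temperatures to match UV melts.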

Data set [2] in a line: folding enthalpy; higher = less favourable; fluorescence melt of hairpins on a sequencing array, two-state fit. As to conditions: sodium 0.088 M. Put shortly: as §1

Results on 37 sequences are retold here after the array DNA melting data of Ke et al. (doi:10.1101/2024.01.08.574731).

Turning to GATCATTCCCATGATC ((((((....)))))), in data set [1], the Tm came to 46.8 °C. The folding enthalpy in data set [2] is -42.6 kcal/mol.

In the case of GCCTGTTCGAAAGAAGGC (((..(((....)))))), the Tm in data set [1] stood at 38.8 °C. Besides, the folding enthalpy in data set [2] was -25.6 kcal/mol.

Consider GAAGAAGGAAACTTCTTC (((((((....))))))), for which the Tm in data set [1] came to 50.6 °C. Besides, the folding enthalpy in data set [2] is -48.8 kcal/mol.

For the sequence GCGCAGCGAAAGCACCGC (((..((....))..))), in data set [1], the Tm is 45.2 °C. The folding enthalpy in data set [2] was -8.24 kcal/mol.

Consider ATGAGGAAACTCAT (((((....))))), for which, in data set [1], the Tm worked out at 39.6 °C. In addition, the folding enthalpy in data set [2] was -17.6 kcal/mol.

On to GCGATCGAAAGATGGCGC ((((((....)))..))), for which the Tm in data set [1] worked out at 53.2 °C. The folding enthalpy in data set [2] is -34.8 kcal/mol.

As for GATCTAGCGATAGATC ((((((....)))))), the Tm in data set [1] was found to be 46 °C. Besides, the folding enthalpy in data set [2] was -34.7 kcal/mol.

For GATCTTACACAAGATC ((((((....)))))), in data set [1], the Tm is 42.7 °C. In addition, the folding enthalpy in data set [2] was -28.2 kcal/mol.

Turning to GTTGAACGAAAGTTAAAC (((.(((....))).))), the Tm in data set [1] is 41.2 °C. In data set [2], the folding enthalpy is -26.9 kcal/mol.

For GCGTTACGAAAGTACGC (((.(((....)))))), the Tm in data set [1] came to 61.1 °C. In data set [2], the folding enthalpy was -32.2 kcal/mol.

In the case of GCGCTATCGAAAGATCGC (((..(((....)))))), the Tm in data set [1] came out at 44.2 °C. Further, the folding enthalpy in data set [2] was -25.6 kcal/mol.

Regarding GCGCCACGAAAGTGACGC (((.(((....))).))), in data set [1], the Tm turned out to be 66 °C. Moreover, the folding enthalpy in data set [2] is -38.4 kcal/mol.

In the case of GTGCTAGGAAACTGGTAC ((.(.((....)).).)), in data set [1], the Tm was found to be 32.6 °C. Further, the folding enthalpy in data set [2] was -18.9 kcal/mol.

In the case of GCAAGTGAAAACTTGC ((((((....)))))), the Tm in data set [1] amounted to 61.5 °C. Besides, the folding enthalpy in data set [2] is -35.4 kcal/mol.

Consider GATCCGGGTCGGATC ((((((...)))))), for which the Tm in data set [1] worked out at 58.6 °C. For the same sequence, in data set [2], the folding enthalpy is -29.6 kcal/mol.

With GTACATGGAAACATGTAC (((((((....))))))), the Tm in data set [1] stood at 55.7 °C. Besides, the folding enthalpy in data set [2] is -51.6 kcal/mol.

Take GGGTCCGAAAGGACGCCC ((((((....)))..))): the Tm in data set [1] amounted to 48.9 °C. Besides, the folding enthalpy in data set [2] is -10.3 kcal/mol.

For GCGGTCGAAAGACTCCGC ((((((....)))..))), the Tm in data set [1] worked out at 50.7 °C. Moreover, the folding enthalpy in data set [2] is -25.4 kcal/mol.

In the case of GCACCCGCGAAAGCGTGC (((..(((....)))))), the Tm in data set [1] stood at 42.6 °C. The folding enthalpy in data set [2] is -14.5 kcal/mol.

With GCTTGAGGAAACTCGAGC (((.(((....))).))), the Tm in data set [1] was determined as 51.5 °C. For the same sequence, the folding enthalpy in data set [2] is -41.5 kcal/mol.

GGCTACGGAAACGTGGCC (((.(((....))).))): the Tm in data set [1] is 60.1 °C. The folding enthalpy in data set [2] is -47.4 kcal/mol.

Regarding CGAGTACGGAAACGTTCG (((..(((....)))))), the Tm in data set [1] was found to be 36.6 °C. Also, in data set [2], the folding enthalpy was -20.4 kcal/mol.

As to GCTCAGCGAAAGCGAAGC (((..((....))..))), in data set [1], the Tm is 43.3 °C. In addition, the folding enthalpy in data set [2] is -18.5 kcal/mol.

Consider GCATATGGAAACATACGC ((.((((....)))).)), for which, in data set [1], the Tm amounted to 35.4 °C. Further, the folding enthalpy in data set [2] is -26.3 kcal/mol.

As to GAGGACGGAAACGTCCCC (.(((((....))))).), the Tm in data set [1] was determined as 42.3 °C. In data set [2], the folding enthalpy was -10.4 kcal/mol.

On to GATCCTGCAAAGGATC ((((((....)))))), for which the Tm in data set [1] turned out to be 61.3 °C. Also, the folding enthalpy in data set [2] was -34.6 kcal/mol.

Turning to GAATCCGAAAGGAGATTC ((((((....)))..))), the Tm in data set [1] was 36.4 °C. For the same sequence, the folding enthalpy in data set [2] is -18.7 kcal/mol.

As for GCCAAGCGAAAGCTGTGC ((..(((....)))..)), in data set [1], the Tm came out at 46.4 °C. Further, in data set [2], the folding enthalpy is -17.4 kcal/mol.

Consider GACGACGGAAACGTCATC ((.((((....)))).)), for which, in data set [1], the Tm was determined as 38.8 °C. In addition, the folding enthalpy in data set [2] is -15.7 kcal/mol.

As to GATCGTCATACGATC ((((((...)))))), in data set [1], the Tm was determined as 57.5 °C. Moreover, in data set [2], the folding enthalpy is -33.8 kcal/mol.

As to GATCTTTCTTAAGATC ((((((....)))))), the Tm in data set [1] was determined as 44.9 °C. The folding enthalpy in data set [2] is -37.3 kcal/mol.

With GATCTCGAGAGAGATC ((((((....)))))), the Tm in data set [1] was determined as 63.7 °C. The folding enthalpy in data set [2] is -32.6 kcal/mol.

Take GTCCAGCGAAAGCTAGAC (((.(((....))).))): in data set [1], the Tm stood at 46.4 °C. The folding enthalpy in data set [2] is -22.1 kcal/mol.

In the case of GGCTCTGGAAACAGGGTC (.(.(((....))).).), the Tm in data set [1] came out at 37.5 °C. The folding enthalpy in data set [2] was -29.6 kcal/mol.

As for GCTCCCCGAAAGGGTAGC (((.(((....))).))), in data set [1], the Tm worked out at 54 °C. The folding enthalpy in data set [2] is -21.7 kcal/mol.

Regarding GGCGTTCGAAAGAAGCC (((.(((....)))))), the Tm in data set [1] stood at 50.8 °C. Also, in data set [2], the folding enthalpy was -23.2 kcal/mol.

In the case of GGGTATGAAAATACCC ((((((....)))))), the Tm in data set [1] was determined as 57.6 °C. Also, in data set [2], the folding enthalpy is -35.4 kcal/mol.
